Experimental data reported in ChEMBL document CHEMBL1131181, “Abasic analogues of TSAO-T as the first sugar derivatives that specifically inhibit HIV-1 reverse transcriptase” (J Med Chem, 1998).

Key:
[1] = tested on: CCRF-CEM; assay: compound was tested for cytostatic concentration against mock infected cells of CEM cell line; format: functional; settings: Homo sapiens
In short: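 Uninfected CEM cells at 250 000 cells/mL were cultured with compound dilutions for 4 days at 37 °C. CC₅₀ is the concentration that inhibits CEM cell proliferation by 50%.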

[2] = tested on: Human immunodeficiency virus 1; assay: In vitro antiviral activity against HIV-1 (IIIB) in CEM (human leukemia) cells.; format: functional, organism-based; settings: Human immunodeficiency virus 1, CCRF-CEM
In short: (§1)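 CEM cells at 250 000 cells/mL were infected with HIV-1(III_B) or HIV-2(ROD) at 100 CCID₅₀/mL, then added to compound dilutions. After 4 days at 37 °C, cultures were scored for syncytium formation. EC₅₀ is the concentration that inhibits syncytium formation by 50%.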

[3] = tested on: Human immunodeficiency virus 2; assay: In vitro antiviral activity against HIV-2 (ROD) in CEM (human leukemia) cells.; format: functional, organism-based; settings: Human immunodeficiency virus 2, CCRF-CEM; in short: as §1
[4] = tested on: MT4; assay: Cytostatic concentration test against mock infected human cells of MT-4 cell line; format: functional
In short: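 MT-4 cells at 5 × 10⁵ cells/mL, mock-infected, combined with compound dilutions and held 5 days at 37 °C. Viable cells were counted in a blood-cell-counting chamber after Trypan blue staining. CC₅₀ is the concentration that cuts the viable cell number by 50%.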

[5] = tested on: MT4; assay: compound was tested for antiviral activity against HIV-2 ([…]) in MT-4 cell line, activity expressed as concentration required to protect 50% of the virus-infected cells against destruction by the virus.; format: functional, cell-based; settings: Homo sapiens
[6] = tested on: Human immunodeficiency virus 1; assay: compound was tested for antiviral activity against HIV-1 (3B) in MT-4 cell line, activity expressed as concentration required to protect 50% of the virus-infected cells against destruction by the virus.; format: functional, organism-based; settings: Human immunodeficiency virus 1, MT4

Compound | EC50 [2] [µM] | EC50 [3] [µM] | EC50 [6] [µM] | CC50 [1] [µM] | CC50 [4] [µM] | EC50 [5] [µM]
CC(C)(C)[Si](C)(C)OC[C@H]1O[C@@H](N)[C@H](O[Si](C)(C)C(C)(C)C)[C@]12OS(=O)(=O)C=C2N | > 10 | > 10 | > 10 | 16 | 21 | > 10
CCNC(=O)N[C@@H]1O[C@H](CO[Si](C)(C)C(C)(C)C)[C@@]2(OS(=O)(=O)C=C2N)[C@H]1O[Si](C)(C)C(C)(C)C.CCNC(=O)N[C@H]1O[C@H](CO[Si](C)(C)C(C)(C)C)[C@@]2(OS(=O)(=O)C=C2N)[C@H]1O[Si](C)(C)C(C)(C)C | > 10 | > 10 | > 10 | 20 | 19 | > 10
CC(C)(C)[Si](C)(C)OC[C@H]1O[C@H](NC(=O)NC(=O)c2ccccc2)[C@H](O[Si](C)(C)C(C)(C)C)[C@]12OS(=O)(=O)C=C2N | > 250 | > 250 | > 250 | 24 | > 250 | > 250
CC(C)(C)[Si](C)(C)OC[C@H]1O[C@@H](N=[N+]=[N-])[C@H](O[Si](C)(C)C(C)(C)C)[C@]12OS(=O)(=O)C=C2N | > 200 | > 200 | > 200 | > 200 | > 200 | > 200
C=C(C)C(=O)NC(=O)N[C@@H]1O[C@H](CO[Si](C)(C)C(C)(C)C)[C@@]2(OS(=O)(=O)C=C2N)[C@H]1O[Si](C)(C)C(C)(C)C | 0.56 | > 6.5 | 0.59 | 6.1 | 8.6 | > 6.5
CC(C)(C)[Si](C)(C)OC[C@H]1O[C@@H](OCc2ccccc2)[C@H](O[Si](C)(C)C(C)(C)C)[C@]12OS(=O)(=O)C=C2N | > 6.4 | > 6.4 | 4.9 | 11 | 12 | > 6.4
CC(C)(C)[Si](C)(C)OC[C@H]1O[C@@H](N2CCC(=O)NC2=O)[C@H](O[Si](C)(C)C(C)(C)C)[C@]12OS(=O)(=O)C=C2N | 0.31 | – | 0.92 | 19 | 21 | > 2
C=C(C)C(=O)NC(=O)N[C@H]1O[C@H](CO[Si](C)(C)C(C)(C)C)[C@@]2(OS(=O)(=O)C=C2N)[C@H]1O[Si](C)(C)C(C)(C)C | > 6.5 | > 6.5 | > 1.3 | 6.4 | 2.7 | > 1.3
COC1OC(CO[Si](C)(C)C(C)(C)C)C2(OS(=O)(=O)C=C2N)C1O[Si](C)(C)C(C)(C)C (stereo not given) | – | – | 21 | – | > 200 | > 200
CC(C)(C)[Si](C)(C)OC[C@H]1O[C@@H](OCc2ccccc2)[C@H](O[Si](C)(C)C(C)(C)C)[C@@]12OS(=O)(=O)C=C2N | > 6.4 | > 6.4 | 4.6 | 11 | 13 | > 6.4
CC(=O)NC(=O)N[C@@H]1O[C@H](CO[Si](C)(C)C(C)(C)C)[C@@]2(OS(=O)(=O)C=C2N)[C@H]1O[Si](C)(C)C(C)(C)C | 0.65 | > 10 | 0.89 | 15 | 26 | > 10
Cc1cn([C@@H]2O[C@H](CO[Si](C)(C)C(C)(C)C)C3(OS(=O)(=O)C=C3N)[C@H]2O[Si](C)(C)C(C)(C)C)c(=O)[nH]c1=O (stereo not given in full) | 0.06 | > 20 | 0.06 | – | 14 | > 20
CC(C)(C)[Si](C)(C)OC[C@H]1O[C@@H](n2ccc(=O)[nH]c2=O)[C@H](O[Si](C)(C)C(C)(C)C)C12OS(=O)(=O)C=C2N (stereo not given in full) | – | – | 0.18 | – | 13 | > 20
CC(C)(C)[Si](C)(C)OC[C@H]1O[C@@H](NC(=O)NC(=O)c2ccccc2)[C@H](O[Si](C)(C)C(C)(C)C)[C@]12OS(=O)(=O)C=C2N | 7 | > 50 | 16 | 48 | 90 | > 50

Second part, led by results:

EC50 [2] [µM] | EC50 [3] [µM] | EC50 [6] [µM] | Compound | CC50 [1] [µM] | CC50 [4] [µM] | EC50 [5] [µM]
> 2 | > 2 | 3.1 | COC(=O)c1ccccc1NC(=O)N[C@@H]1O[C@H](CO[Si](C)(C)C(C)(C)C)[C@@]2(OS(=O)(=O)C=C2N)[C@H]1O[Si](C)(C)C(C)(C)C | 3.8 | 17 | > 2
> 2 | > 2 | 4.2 | CSc1ccc(NC(=O)N[C@H]2O[C@H](CO[Si](C)(C)C(C)(C)C)[C@@]3(OS(=O)(=O)C=C3N)[C@H]2O[Si](C)(C)C(C)(C)C)cc1 | 6.4 | 17 | > 10
57 | > 50 | > 250 | CC(C)(C)[Si](C)(C)OC[C@H]1O[C@H](NC(N)=O)[C@H](O[Si](C)(C)C(C)(C)C)[C@]12OS(=O)(=O)C=C2N | 203 | > 250 | > 250
> 8 | > 8 | > 8 | CC(=O)N[C@H]1O[C@H](CO[Si](C)(C)C(C)(C)C)[C@@]2(OS(=O)(=O)C=C2N)[C@H]1O[Si](C)(C)C(C)(C)C | – | 16 | > 8
4.5 | > 10 | 5.3 | COC(=O)c1ccccc1NC(=O)N[C@H]1O[C@H](CO[Si](C)(C)C(C)(C)C)[C@@]2(OS(=O)(=O)C=C2N)[C@H]1O[Si](C)(C)C(C)(C)C | 22 | 26 | > 10
5 | > 10 | 4.5 | CSc1ccc(NC(=O)N[C@@H]2O[C@H](CO[Si](C)(C)C(C)(C)C)[C@@]3(OS(=O)(=O)C=C3N)[C@H]2O[Si](C)(C)C(C)(C)C)cc1 | 22 | 29 | > 10
2.6 | > 8 | 2.6 | CC(=O)N[C@@H]1O[C@H](CO[Si](C)(C)C(C)(C)C)[C@@]2(OS(=O)(=O)C=C2N)[C@H]1O[Si](C)(C)C(C)(C)C | – | 13 | > 8
> 10 | > 10 | 5.1 | CC(C)(C)[Si](C)(C)OC[C@H]1O[C@@H](NC(=O)Nc2ccccc2)[C@H](O[Si](C)(C)C(C)(C)C)[C@]12OS(=O)(=O)C=C2N | 10 | 14 | > 10
90 | > 50 | 90 | CC(C)(C)[Si](C)(C)OC[C@H]1O[C@@H](NC(N)=O)[C@H](O[Si](C)(C)C(C)(C)C)[C@]12OS(=O)(=O)C=C2N | > 250 | > 250 | > 250
> 2 | > 2 | > 2 | CC(C)(C)[Si](C)(C)OC[C@H]1O[C@@H](NC(=S)Nc2ccccc2)[C@H](O[Si](C)(C)C(C)(C)C)[C@]12OS(=O)(=O)C=C2N | 4.1 | 3.7 | > 2
0.65 | > 2 | 0.59 | CC(C)(C)[Si](C)(C)OC[C@H]1O[C@H](NC(=O)Nc2ccccc2)[C@H](O[Si](C)(C)C(C)(C)C)[C@]12OS(=O)(=O)C=C2N | 4.2 | 4.3 | > 2
